# Assay results from paper PMC11253873 (RSC Medicinal Chemistry, 2024).
# “And” between values parts separate entries of the source, which are not always exact repeats. Equal values may be shown once. Read-outs that look alike come from different tables or passages of the source.
# How the values were obtained:
# Mtb H37Rv [1] = test: microbe, parasite or virus in culture; type: cell-based, Mycobacterium tuberculosis; conditions: for MIC: Mycobacterium tuberculosis, H37RV, 336 h, read-out: Mtb MIC; for Mtb MIC: value in parentheses, Mtb H37Rv, 2 weeks
# PfDXR = target: T1, PfDXR (Plasmodium falciparum, UniProt Q8IKG4); test: DXR enzyme inhibition assay; type: biochemical; conditions: values in parentheses; compound at 100 μM
# T1 sequence (Q8IKG4 73-488): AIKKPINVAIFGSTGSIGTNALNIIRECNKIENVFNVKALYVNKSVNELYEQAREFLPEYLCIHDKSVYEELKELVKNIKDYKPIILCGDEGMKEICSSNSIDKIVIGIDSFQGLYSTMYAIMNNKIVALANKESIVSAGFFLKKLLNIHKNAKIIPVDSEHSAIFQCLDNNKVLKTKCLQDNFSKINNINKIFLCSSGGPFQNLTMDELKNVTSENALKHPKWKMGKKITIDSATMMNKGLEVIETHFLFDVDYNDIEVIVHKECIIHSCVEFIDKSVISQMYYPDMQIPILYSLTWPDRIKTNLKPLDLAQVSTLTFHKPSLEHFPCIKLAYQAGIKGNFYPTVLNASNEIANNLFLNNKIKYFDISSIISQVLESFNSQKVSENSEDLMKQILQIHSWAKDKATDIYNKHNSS
# Pf3D7 parasites [2] = test: P. falciparum growth inhibition assay; type: cell-based, Plasmodium falciparum; conditions: read-out: Pf IC50, 3 days, PicoGreen DNA content
# In short: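 Asynchronous cultures of wild-type 3D7 and fosmidomycin-resistant had1 strain E1-C12 are kept at 2% hematocrit in supplemented RPMI-1640 with 0.5% Albumax, under 5% O2/5% CO2/90% N2 at 37 °C. Parasites are diluted to 0.5% parasitemia and exposed to 1.2 nM–492.4 μM test compound from the start. After 3 days, DNA is read with PicoGreen (ex 485/em 528 nm). IC50 comes from a 4-parameter nonlinear fit. Technical duplicates, biological triplicate.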
# MtbDXR = target: T2, MtbDXR (Mycobacterium tuberculosis, UniProt P9WNS1); test: DXR enzyme inhibition assay; type: biochemical; conditions: values in parentheses; compound at 100 μM
# T2 sequence (P9WNS1 1-413): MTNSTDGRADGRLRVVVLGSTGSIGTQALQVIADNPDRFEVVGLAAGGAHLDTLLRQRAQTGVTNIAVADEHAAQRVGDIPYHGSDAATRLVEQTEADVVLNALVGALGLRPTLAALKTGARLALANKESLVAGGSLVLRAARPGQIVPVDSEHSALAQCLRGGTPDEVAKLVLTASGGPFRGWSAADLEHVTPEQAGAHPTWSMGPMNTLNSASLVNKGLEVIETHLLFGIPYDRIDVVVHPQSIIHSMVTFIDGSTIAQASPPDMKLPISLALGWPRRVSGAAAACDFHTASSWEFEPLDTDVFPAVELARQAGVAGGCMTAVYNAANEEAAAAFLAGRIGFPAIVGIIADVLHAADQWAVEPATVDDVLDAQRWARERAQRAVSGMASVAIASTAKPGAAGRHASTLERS
# Mtb H37Rv [3] = conditions: cited from earlier work
# Pf3D7 parasites [4] = conditions: read-out: Pf IC50; P. falciparum parasites; cited from earlier work
compound,measurement,setting,value
"CC(=O)N(O)CCC(c1ccc(Cl)c(Cl)c1)P(=O)(OCOC(=O)C(C)(C)C)OCOC(=O)C(C)(C)C (stereo not drawn) [Compound 7a, ({[1-(3,4-Dichlorophenyl)-3-(N-hydroxyacetamido)propyl]({[(2,2-dimethylpropanoyl)oxy]methoxy})phosphoryl}oxy)methyl 2,2-dimethylpropanoate]",MIC,Mtb H37Rv [1],4.6 µg/mL
"CC(=O)N(CCC(c1ccc(Cl)c(Cl)c1)P(=O)(OCOC(=O)C(C)(C)C)OCOC(=O)C(C)(C)C)OCc1ccc(Br)cc1 (stereo not drawn) [Compound 7h, {[(3-{N-[(4-Bromophenyl)methoxy]acetamido}-1-(3,4-dichlorophenyl)propyl)({[(2,2-dimethylpropanoyl)oxy]methoxy})phosphoryl]oxy}methyl 2,2-dimethylpropanoate]",MIC,Mtb H37Rv [1],6.25 µg/mL
"Diammonium {3-[N-(benzyloxy)acetamido]-1-(3,4-dichlorophenyl)propyl} phosphonate [Compound 6b]",Pf DXR percent remaining enzyme activity at 100 μM,PfDXR,(26.66) percent
same,IC50,Pf3D7 parasites [2],31.5 ± 7.85 µM
same,Mtb DXR percent remaining enzyme activity at 100 μM,MtbDXR,(34.20) percent
same,Mtb MIC,Mtb H37Rv [1],> 214 µM
"[({3-[N-({[1,1′-Biphenyl]-4-yl}methoxy)acetamido]-1-(3,4-dichlorophenyl)propyl}({[(2,2-dimethylpropanoyl)oxy] methoxy}) phosphoryl)oxy] methyl-2,2-dimethylpropanoate [Compound 7d]",IC50,Pf3D7 parasites [2],8.78 ± 0.92 µM
same,Mtb MIC,Mtb H37Rv [1],17.0 µM
"CC(=O)N(CCC(c1ccc(Cl)c(Cl)c1)P(=O)(OCOC(=O)C(C)(C)C)OCOC(=O)C(C)(C)C)OC(C)c1ccc(Cl)cc1 (stereo not drawn) [Compound 7j, ({[1-(3,4-Dichlorophenyl)-3-{N-[1-(4-chlorophenyl)ethoxy]acetamido}propyl]({[(2,2-dimethylpropanoyl)oxy]methoxy})phosphoryl}oxy)methyl 2,2-dimethylpropanoate]",MIC,Mtb H37Rv [1],9.4 µg/mL
"CC(=O)N(CCC(c1ccc(Cl)c(Cl)c1)P(=O)(OCOC(=O)C(C)(C)C)OCOC(=O)C(C)(C)C)OCCCCc1ccccc1 (stereo not drawn) [Compound 7g, ({[1-(3,4-Dichlorophenyl)-3-[N-(4-phenylbutoxy)acetamido]propyl]({[(2,2-dimethylpropanoyl)oxy]methoxy})phosphoryl}oxy) methyl 2,2-dimethylpropanoate]",MIC,Mtb H37Rv [1],12.5 µg/mL
"CC(=O)N(CCC(c1ccc(Cl)c(Cl)c1)P(=O)(OCOC(=O)C(C)(C)C)OCOC(=O)C(C)(C)C)OC(C)c1ccccc1 (stereo not drawn) [Compound 7e, ({[1-(3,4-Dichlorophenyl)-3-[N-(1-phenylethoxy)acetamido]propyl]({[(2,2-dimethylpropanoyl)oxy]methoxy})phosphoryl}oxy) methyl 2,2-dimethylpropanoate]",MIC,Mtb H37Rv [1],9.4 µg/mL and 13.9 µM
"Diammonium [1-(3,4-dichlorophenyl)-3-[N-(4-phenylbutoxy)acetamido]propyl] phosphonate [Compound 6g]",Pf DXR percent remaining enzyme activity at 100 μM,PfDXR,(25.64) percent
same,IC50,Pf3D7 parasites [2],63.3 ± 16.7 µM
same,Mtb DXR percent remaining enzyme activity at 100 μM,MtbDXR,(99.10) percent
same,Mtb MIC,Mtb H37Rv [1],3.1 µM
"CC(=O)N(CCC(c1ccc(Cl)c(Cl)c1)P(=O)(OCOC(=O)C(C)(C)C)OCOC(=O)C(C)(C)C)OCc1ccc(-c2ccc(C(C)C)cc2)cc1 (stereo not drawn) [Compound 7i, ({[1-(3,4-Dichlorophenyl)-3-(N-{[4′-(propan-2-yl)-[1,1′-biphenyl]-4-yl]methoxy}acetamido)propyl]({[(2,2-dimethylpropanoyl)oxy]methoxy})phosphoryl}oxy)methyl 2,2-dimethylpropanoate]",MIC,Mtb H37Rv [1],> 100 µg/mL
"CC(=O)N(CCC(c1ccc(Cl)c(Cl)c1)P(=O)(OCOC(=O)C(C)(C)C)OCOC(=O)C(C)(C)C)OCc1ccc2ccccc2c1 (stereo not drawn) [Compound 7c, ({[1-(3,4-Dichlorophenyl)-3-{N-[(naphthalen-2-yl)methoxy]acetamido}propyl]({[(2,2-dimethylpropanoyl)oxy]methoxy})phosphoryl}oxy)methyl-2,2-dimethylpropanoate]",MIC,Mtb H37Rv [1],6.25 µg/mL
"CC(=O)N(CCC(c1ccc(Cl)c(Cl)c1)P(=O)(OCOC(=O)C(C)(C)C)OCOC(=O)C(C)(C)C)OCc1ccc(C(C)C)cc1 (stereo not drawn) [Compound 7f, ({[1-(3,4-Dichlorophenyl)-3-(N-{[4-(propan-2-yl)phenyl]methoxy}acetamido)propyl]({[(2,2-dimethylpropanoyl)oxy]methoxy})phosphoryl}oxy) methyl 2,2-dimethylpropanoate]",MIC,Mtb H37Rv [1],12.5 µg/mL
"Diammonium [3-{acetyl[1-(4-trifluoromethylphenyl)ethoxy]amino}-1-(3,4-dichlorophenyl)propyl] phosphonate [Compound 6m]",Pf DXR percent remaining enzyme activity at 100 μM,PfDXR,(74.69) percent
same,IC50,Pf3D7 parasites [2],79.2 ± 12.1 µM
same,Mtb DXR percent remaining enzyme activity at 100 μM,MtbDXR,(59.60) percent
same,Mtb MIC,Mtb H37Rv [1],> 91 µM
"CC(=O)N(CCC(c1ccc(Cl)c(Cl)c1)P(=O)(OCOC(=O)C(C)(C)C)OCOC(=O)C(C)(C)C)OC(C)c1ccc(C(F)(F)F)cc1 (stereo not drawn) [Compound 7m, ({[1-(3,4-Dichlorophenyl)-3-{N-[1-(4-trifluoromethylphenyl)ethoxy]acetamido}propyl]({[(2,2-dimethylpropanoyl)oxy]methoxy})phosphoryl}oxy)methyl 2,2-dimethylpropanoate]",MIC,Mtb H37Rv [1],> 100 µg/mL
"O=CN(O)CCCP(=O)(O)O [1(Fos), Fosmidomycin]",Mtb MIC,Mtb H37Rv [3],>500 μg mL^−1 and >500 (ref. [34]) μg mL^−1
"CC(=O)N(CCC(c1ccc(Cl)c(Cl)c1)P(=O)(OCOC(=O)C(C)(C)C)OCOC(=O)C(C)(C)C)OC(C)c1ccc(F)cc1 (stereo not drawn) [Compound 7n, ({[1-(3,4-Dichlorophenyl)-3-{N-[1-(4-fluorophenyl)ethoxy]acetamido}propyl]({[(2,2-dimethylpropanoyl)oxy]methoxy})phosphoryl}oxy)methyl 2,2-dimethylpropanoate]",MIC,Mtb H37Rv [1],4.6 µg/mL
CC(=O)N(CCC(c1ccc(Cl)c(Cl)c1)P(=O)(O)O)OCc1ccc(-c2ccc(C(C)C)cc2)cc1.N.N (stereo not drawn) [Compound 6i],MIC,Mtb H37Rv [1],25 µg/mL
"Diammonium (3-{N-[(4-bromophenyl) methoxy] acetamido}-1-(3,4-dichlorophenyl) propyl) phosphonate [Compound 6h]",Pf DXR percent remaining enzyme activity at 100 μM,PfDXR,(53.07) percent
same,IC50,Pf3D7 parasites [2],67.8 ± 3.57 µM
same,Mtb DXR percent remaining enzyme activity at 100 μM,MtbDXR,(72.30) percent
same,Mtb MIC,Mtb H37Rv [1],> 92 µM
"Diammonium {3-[N-({[1,1′-biphenyl]-4-yl}methoxy)acetamido]-1-(3,4-dichlorophenyl) propyl} phosphonate [Compound 6d]",Pf DXR percent remaining enzyme activity at 100 μM,PfDXR,(26.97) percent
same,IC50,Pf3D7 parasites [2],86.4 ± 10.1 µM
same,Mtb DXR percent remaining enzyme activity at 100 μM,MtbDXR,(93.90) percent
same,Mtb MIC,Mtb H37Rv [1],23.1 µM
"CC(=O)N(O)CCCP(=O)(O)O [2(FR), FR900098]",Mtb MIC,Mtb H37Rv [3],>500 μg mL^−1 and >500 (ref. [34]) μg mL^−1
same,IC50,Pf3D7 parasites [4],0.511 µM
"CC(=O)N(CCC(c1ccc(Cl)c(Cl)c1)P(=O)(OCOC(=O)C(C)(C)C)OCOC(=O)C(C)(C)C)OC(C)c1ccc(C)cc1 (stereo not drawn) [Compound 7k, ({[1-(3,4-Dichlorophenyl)-3-{N-[1-(4-methylphenyl)ethoxy]acetamido}propyl]({[(2,2-dimethylpropanoyl)oxy]methoxy})phosphoryl}oxy)methyl 2,2-dimethylpropanoate]",MIC,Mtb H37Rv [1],12.5 µg/mL
"CC(=O)N(CCC(c1ccc(Cl)c(Cl)c1)P(=O)(OCOC(=O)C(C)(C)C)OCOC(=O)C(C)(C)C)OCc1ccccc1 (stereo not drawn) [Compound 7b, [({3-[N-(Benzyloxy)acetamido]-1-(3,4-dichlorophenyl)propyl}({[(2,2-dimethylpropanoyl)oxy]methoxy})phosphoryl)oxy]methyl 2,2-dimethylpropanoate]",MIC,Mtb H37Rv [1],6.25 µg/mL
CC(=O)N(CCC(c1ccc(Cl)c(Cl)c1)P(=O)(O)O)OCc1ccc2ccccc2c1.N.N (stereo not drawn) [Compound 6c],MIC,Mtb H37Rv [1],12.5 µg/mL
